Assay [1] concerns HepG2. Put plainly: Potency index, ratio of vorinostat GI50 to compound GI50 for human HepG2 cells. It is filed as functional.
For a further assay, the target named is Histone deacetylase 2 (Homo sapiens, UniProt Q92769). In words: Inhibition of full length recombinant human C-terminal His-tagged HDAC2 expressed in baculovirus infected sf9 cells using Boc-Lys-(Ac)-AMC as substrate preincubated for 15 mins followed by substrate addition measured after 60 mins by fluorescence assay.
Sequence of Histone deacetylase 2 (Q92769 whole entry): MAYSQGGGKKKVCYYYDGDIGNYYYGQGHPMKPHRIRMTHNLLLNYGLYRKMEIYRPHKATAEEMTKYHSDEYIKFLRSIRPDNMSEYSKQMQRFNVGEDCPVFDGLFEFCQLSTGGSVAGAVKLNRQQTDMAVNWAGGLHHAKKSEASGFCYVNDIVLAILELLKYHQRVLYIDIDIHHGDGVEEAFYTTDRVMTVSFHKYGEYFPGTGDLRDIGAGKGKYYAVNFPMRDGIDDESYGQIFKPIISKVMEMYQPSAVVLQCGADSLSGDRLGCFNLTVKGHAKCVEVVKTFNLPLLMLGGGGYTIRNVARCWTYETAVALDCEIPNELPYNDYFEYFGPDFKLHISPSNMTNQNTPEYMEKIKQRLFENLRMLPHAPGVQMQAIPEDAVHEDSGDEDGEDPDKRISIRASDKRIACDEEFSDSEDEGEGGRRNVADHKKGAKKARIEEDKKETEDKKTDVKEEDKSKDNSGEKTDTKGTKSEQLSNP
For assay [2], the target named is T1, Protein deacetylase HDAC6 (Homo sapiens, UniProt Q9UBN7).
T1 sequence (Q9UBN7 whole entry): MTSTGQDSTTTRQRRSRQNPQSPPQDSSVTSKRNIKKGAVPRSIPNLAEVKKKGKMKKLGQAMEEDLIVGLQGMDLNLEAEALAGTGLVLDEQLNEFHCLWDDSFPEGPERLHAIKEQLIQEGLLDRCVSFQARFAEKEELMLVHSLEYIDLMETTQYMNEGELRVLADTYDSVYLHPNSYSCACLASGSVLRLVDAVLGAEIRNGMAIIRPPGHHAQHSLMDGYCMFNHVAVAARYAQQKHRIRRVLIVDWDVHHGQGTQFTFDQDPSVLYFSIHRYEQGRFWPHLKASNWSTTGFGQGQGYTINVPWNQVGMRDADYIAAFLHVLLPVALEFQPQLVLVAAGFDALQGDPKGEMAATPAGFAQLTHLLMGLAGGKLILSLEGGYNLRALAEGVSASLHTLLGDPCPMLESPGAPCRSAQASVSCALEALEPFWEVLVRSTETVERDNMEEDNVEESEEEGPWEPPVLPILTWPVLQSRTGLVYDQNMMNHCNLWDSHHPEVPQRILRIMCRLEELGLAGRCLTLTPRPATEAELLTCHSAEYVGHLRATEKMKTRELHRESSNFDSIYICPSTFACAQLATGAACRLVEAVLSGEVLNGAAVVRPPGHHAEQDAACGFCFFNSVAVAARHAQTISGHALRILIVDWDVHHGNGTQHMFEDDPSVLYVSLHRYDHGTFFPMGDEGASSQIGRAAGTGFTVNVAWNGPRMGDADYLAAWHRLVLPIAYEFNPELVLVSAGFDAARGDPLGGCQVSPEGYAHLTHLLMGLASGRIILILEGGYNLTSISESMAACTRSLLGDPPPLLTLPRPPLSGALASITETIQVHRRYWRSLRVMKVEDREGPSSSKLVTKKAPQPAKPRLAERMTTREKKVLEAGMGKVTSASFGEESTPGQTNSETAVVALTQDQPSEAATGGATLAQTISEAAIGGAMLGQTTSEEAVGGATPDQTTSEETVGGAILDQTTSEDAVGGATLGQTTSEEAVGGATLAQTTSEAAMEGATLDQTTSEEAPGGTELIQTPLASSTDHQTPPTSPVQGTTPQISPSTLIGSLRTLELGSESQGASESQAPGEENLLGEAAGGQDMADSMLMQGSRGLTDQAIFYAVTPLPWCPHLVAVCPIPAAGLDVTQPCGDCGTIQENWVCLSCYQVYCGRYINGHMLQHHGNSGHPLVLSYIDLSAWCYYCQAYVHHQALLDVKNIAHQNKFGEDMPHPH
Put plainly: Inhibition of full length recombinant human N-terminal GST-tagged HDAC6 expressed in baculovirus infected sf9 cells using Boc-Lys-(Ac)-AMC as substrate preincubated for 15 mins followed by substrate addition measured after 60 mins by fluorescence assay.

The next assay has as its target Histone deacetylase. Put plainly: Inhibition of HDAC in human HeLa nuclear extract using Boc-Lys-(Ac)-AMC as substrate preincubated for 15 mins followed by substrate addition measured after 60 mins by fluorescence assay. It counts as protein assay.
In the next assay the target is T2, Histone deacetylase 8 (Homo sapiens, UniProt Q9BY41).
T2 sequence (Q9BY41 whole entry): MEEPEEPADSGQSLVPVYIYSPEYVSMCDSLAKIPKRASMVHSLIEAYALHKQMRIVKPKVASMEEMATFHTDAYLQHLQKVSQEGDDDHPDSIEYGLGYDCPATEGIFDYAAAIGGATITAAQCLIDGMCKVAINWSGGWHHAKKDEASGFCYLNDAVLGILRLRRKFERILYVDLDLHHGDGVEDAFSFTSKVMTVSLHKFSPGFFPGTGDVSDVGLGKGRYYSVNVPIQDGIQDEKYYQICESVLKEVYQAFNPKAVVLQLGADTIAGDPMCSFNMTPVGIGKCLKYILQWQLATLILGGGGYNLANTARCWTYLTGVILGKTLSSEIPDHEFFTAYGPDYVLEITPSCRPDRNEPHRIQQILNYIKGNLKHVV
Put plainly: Inhibition of full length recombinant human C-terminal His-tagged HDAC8 expressed in baculovirus infected sf9 cells using Boc-Lys-(TFA)-AMC as substrate preincubated for 15 mins followed by substrate addition measured after 60 mins by fluorescence assay.

Assay [3] concerns HepG2. In words: Antiproliferative activity against human HepG2 cells after 96 hrs by MTT assay. The following applies: Homo sapiens, HepG2, 96 h. It is filed as functional. The essentials:
(§1)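 Cells from Shanghai Cell Bank; A549 grown in high-glucose DMEM and HepG2 in MEM, both with 10% FBS plus penicillin/streptomycin, at 37°C in 5% CO₂. Seeded at 1.5-3.5×10⁴ cells/well for 24 h, then given graded compound concentrations for 96 h. MTT solution (2 mg/mL) added for 4 h, formazan dissolved in DMSO, A570 read. Growth expressed as treated/untreated cell number ratio.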

Another assay relates to A549. Put plainly: Antiproliferative activity against human A549 cells after 96 hrs by MTT assay. It is filed as functional. The following applies: Homo sapiens, A549, 96 h. Put shortly:
as §1

A further assay concerns the target Histone deacetylase 1 (Homo sapiens, UniProt Q13547). In words: Inhibition of full length recombinant human C-terminal FLAG/His-tagged HDAC1 expressed in baculovirus infected sf9 cells using Boc-Lys-(Ac)-AMC as substrate preincubated for 15 mins followed by substrate addition measured after 60 mins by fluorescence assay.
Assay [4] concerns the target Histone deacetylase 3/Nuclear receptor corepressor 2 (HDAC3/NCoR2) (Homo sapiens, UniProt O15379). Put plainly: Inhibition of full length recombinant human C-terminal His-tagged HDAC3/N-terminal GST-tagged NCOR2 (395 to 489 residues) expressed in baculovirus infected sf9 cells using Boc-Lys-(Ac)-AMC as substrate preincubated for 15 mins followed by substrate addition measured after 60 mins by fluorescence assay.

Sequence of Histone deacetylase 3/Nuclear receptor corepressor 2 (HDAC3/NCoR2) (O15379 whole entry, the tested form may be a part): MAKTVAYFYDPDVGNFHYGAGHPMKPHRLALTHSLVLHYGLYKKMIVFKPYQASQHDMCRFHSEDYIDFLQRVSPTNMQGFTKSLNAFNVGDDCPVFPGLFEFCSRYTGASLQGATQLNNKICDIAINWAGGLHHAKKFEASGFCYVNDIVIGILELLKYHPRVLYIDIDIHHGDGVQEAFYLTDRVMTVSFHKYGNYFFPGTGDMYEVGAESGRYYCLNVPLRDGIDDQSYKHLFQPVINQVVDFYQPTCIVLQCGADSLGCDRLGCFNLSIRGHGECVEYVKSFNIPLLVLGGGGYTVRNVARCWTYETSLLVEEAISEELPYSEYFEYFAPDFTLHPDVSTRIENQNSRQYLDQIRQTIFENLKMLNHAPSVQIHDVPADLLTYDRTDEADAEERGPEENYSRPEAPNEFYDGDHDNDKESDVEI
Sequence of Histone deacetylase 3/Nuclear receptor corepressor 2 (HDAC3/NCoR2) (Q9Y618 whole entry, further chain, the tested form may be a part): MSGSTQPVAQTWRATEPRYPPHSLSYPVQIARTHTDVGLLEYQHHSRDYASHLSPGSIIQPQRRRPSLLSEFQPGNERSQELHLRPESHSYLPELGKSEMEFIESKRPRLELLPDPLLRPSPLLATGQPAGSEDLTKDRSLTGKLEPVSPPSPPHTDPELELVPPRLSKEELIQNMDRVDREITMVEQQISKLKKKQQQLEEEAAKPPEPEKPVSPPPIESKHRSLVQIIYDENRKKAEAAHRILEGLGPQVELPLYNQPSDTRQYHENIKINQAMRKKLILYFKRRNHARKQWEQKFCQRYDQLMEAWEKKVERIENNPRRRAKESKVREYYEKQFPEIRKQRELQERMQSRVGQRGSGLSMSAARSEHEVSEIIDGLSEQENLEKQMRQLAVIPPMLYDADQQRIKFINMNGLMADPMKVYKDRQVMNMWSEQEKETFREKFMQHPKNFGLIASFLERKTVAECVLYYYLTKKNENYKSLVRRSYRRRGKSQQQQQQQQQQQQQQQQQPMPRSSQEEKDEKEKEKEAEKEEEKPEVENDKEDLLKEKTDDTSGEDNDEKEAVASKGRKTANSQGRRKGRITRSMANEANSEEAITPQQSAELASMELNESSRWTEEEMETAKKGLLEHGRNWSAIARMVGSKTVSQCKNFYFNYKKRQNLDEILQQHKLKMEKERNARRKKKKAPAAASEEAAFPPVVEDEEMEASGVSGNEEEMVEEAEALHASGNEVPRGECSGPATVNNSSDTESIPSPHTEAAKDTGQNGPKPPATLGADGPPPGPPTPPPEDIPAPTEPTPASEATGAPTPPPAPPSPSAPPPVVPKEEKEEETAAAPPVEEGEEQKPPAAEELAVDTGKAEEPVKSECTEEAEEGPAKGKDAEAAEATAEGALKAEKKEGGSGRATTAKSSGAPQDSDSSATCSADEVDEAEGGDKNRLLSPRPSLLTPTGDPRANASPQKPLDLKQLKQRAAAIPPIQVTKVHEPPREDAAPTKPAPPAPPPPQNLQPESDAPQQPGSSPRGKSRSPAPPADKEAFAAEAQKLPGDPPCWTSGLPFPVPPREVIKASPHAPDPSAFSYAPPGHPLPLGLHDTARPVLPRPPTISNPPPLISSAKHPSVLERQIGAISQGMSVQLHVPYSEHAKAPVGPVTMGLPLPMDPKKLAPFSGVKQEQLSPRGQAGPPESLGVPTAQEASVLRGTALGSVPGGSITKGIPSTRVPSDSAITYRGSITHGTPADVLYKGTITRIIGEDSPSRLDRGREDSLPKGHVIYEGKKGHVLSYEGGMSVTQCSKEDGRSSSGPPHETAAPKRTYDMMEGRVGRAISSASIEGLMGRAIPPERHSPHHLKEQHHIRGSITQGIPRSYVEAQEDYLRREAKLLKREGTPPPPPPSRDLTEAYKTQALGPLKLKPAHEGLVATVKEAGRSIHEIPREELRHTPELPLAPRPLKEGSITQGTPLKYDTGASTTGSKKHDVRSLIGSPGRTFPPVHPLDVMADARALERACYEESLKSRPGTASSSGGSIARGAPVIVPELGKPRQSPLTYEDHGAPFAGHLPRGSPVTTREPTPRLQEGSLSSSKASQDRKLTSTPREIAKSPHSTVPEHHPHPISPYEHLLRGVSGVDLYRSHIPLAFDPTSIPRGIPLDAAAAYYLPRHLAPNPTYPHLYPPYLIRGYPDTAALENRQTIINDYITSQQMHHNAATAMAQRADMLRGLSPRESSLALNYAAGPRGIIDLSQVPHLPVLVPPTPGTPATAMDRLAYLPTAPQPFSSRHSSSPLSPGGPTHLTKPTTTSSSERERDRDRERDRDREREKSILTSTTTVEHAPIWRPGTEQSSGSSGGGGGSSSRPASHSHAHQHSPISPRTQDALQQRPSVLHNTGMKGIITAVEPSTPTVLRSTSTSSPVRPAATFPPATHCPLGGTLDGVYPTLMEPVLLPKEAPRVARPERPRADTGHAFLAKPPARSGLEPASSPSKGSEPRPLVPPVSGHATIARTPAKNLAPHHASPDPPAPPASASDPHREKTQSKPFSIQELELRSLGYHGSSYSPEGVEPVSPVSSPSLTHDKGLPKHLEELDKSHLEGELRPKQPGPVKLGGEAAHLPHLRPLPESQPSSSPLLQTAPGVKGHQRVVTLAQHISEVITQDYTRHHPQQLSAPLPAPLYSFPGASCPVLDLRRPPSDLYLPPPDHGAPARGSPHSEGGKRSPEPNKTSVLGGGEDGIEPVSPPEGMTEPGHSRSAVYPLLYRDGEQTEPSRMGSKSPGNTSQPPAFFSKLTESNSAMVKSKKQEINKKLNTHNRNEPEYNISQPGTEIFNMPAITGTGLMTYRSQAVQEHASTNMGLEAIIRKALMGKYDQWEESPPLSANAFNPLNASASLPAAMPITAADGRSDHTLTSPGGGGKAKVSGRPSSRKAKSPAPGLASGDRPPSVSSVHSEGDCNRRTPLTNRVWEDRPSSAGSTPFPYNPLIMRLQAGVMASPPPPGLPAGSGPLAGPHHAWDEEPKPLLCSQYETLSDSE
Sequence of Histone deacetylase 1 (Q13547 whole entry, the tested form may be a part): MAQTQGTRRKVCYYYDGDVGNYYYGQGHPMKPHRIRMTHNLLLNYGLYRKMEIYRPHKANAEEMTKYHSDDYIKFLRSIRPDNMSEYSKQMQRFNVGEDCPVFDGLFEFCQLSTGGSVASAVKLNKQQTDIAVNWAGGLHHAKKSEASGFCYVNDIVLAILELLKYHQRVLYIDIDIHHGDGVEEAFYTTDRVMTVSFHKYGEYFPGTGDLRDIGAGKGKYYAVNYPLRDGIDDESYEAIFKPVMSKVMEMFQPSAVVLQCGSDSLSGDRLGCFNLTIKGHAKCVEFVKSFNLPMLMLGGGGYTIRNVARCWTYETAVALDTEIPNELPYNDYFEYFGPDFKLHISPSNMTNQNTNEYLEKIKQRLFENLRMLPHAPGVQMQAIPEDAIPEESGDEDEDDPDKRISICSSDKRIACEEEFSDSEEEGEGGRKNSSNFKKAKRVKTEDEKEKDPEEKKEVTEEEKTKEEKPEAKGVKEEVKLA

With `Cc1cc(-c2ccc(F)cc2)n(Cc2ccc(C(=O)NO)cc2)n1`, in the assay with HepG2 [1], the RatioGI50 is listed as 6. In addition, the half-maximal inhibitory concentration (IC50) is 1970 nM at Histone deacetylase 2; 20 nM in [2]; 1439 nM against Histone deacetylase; more than 5000 nM on Histone deacetylase 8; 2020 nM at Histone deacetylase 1; 1200 nM in assay [4]. Besides, the 50% growth inhibitory concentration (GI50) in the assay with HepG2 [3] was found to be 3630 nM; with A549, 33000 nM.

Turning to `O=C(CCCCCNC(=O)c1cc(-c2ccc(F)cc2)[nH]n1)NO`, the IC50 worked out at 42 nM at Histone deacetylase 2; 29 nM in assay [2]; 58 nM against Histone deacetylase; 3710 nM at Histone deacetylase 8; 66 nM on Histone deacetylase 1; 36 nM in [4]. The GI50 was found to be 47600 nM with HepG2 [3] and 7090 nM in the assay with A549.

In the case of `O=C(NO)c1ccc(CNC(=O)c2cc(-c3ccc(F)cc3)[nH]n2)cc1`, the IC50 on Histone deacetylase 2 was 17 nM; in assay [2] it was 1 nM; against Histone deacetylase, 22 nM; at Histone deacetylase 8, more than 5000 nM; at Histone deacetylase 1, 38 nM; in assay [4], 9 nM. Also, the GI50 came to 38100 nM in the assay with HepG2 [3] and 20200 nM with A549.

Regarding `O=C(CCCCNC(=O)c1cc(-c2ccc(F)cc2)[nH]n1)NO`, the half-inhibitory concentration (IC50) on Histone deacetylase 2 is 883 nM; in assay [2], 275 nM; on Histone deacetylase, 644 nM; on Histone deacetylase 8, more than 5000 nM; on Histone deacetylase 1, 1040 nM; in [4], 671 nM. Further, the concentration for 50% growth inhibition (GI50) in the assay with HepG2 [3] and in the assay with A549 was more than 100000 nM each time.

As to `Cc1cc(-c2ccc3c(c2)OCO3)nn1Cc1ccc(C(=O)NO)cc1`, the IC50 was 40 nM at Histone deacetylase 2; 5 nM in [2]; 8 nM at Histone deacetylase; more than 5000 nM at Histone deacetylase 8; 24 nM at Histone deacetylase 1; 36 nM in assay [4]. The 50% growth inhibitory concentration (GI50) came to 20800 nM in the assay with HepG2 [3] and 28100 nM with A549.

Regarding `Cc1ccc(-c2cc(C(F)(F)F)n(CCc3ccc(C(=O)NO)cc3)n2)cc1`, the IC50 on Histone deacetylase 2 was 549 nM; in assay [2] it was 78 nM; against Histone deacetylase, 121 nM; on Histone deacetylase 8 it was more than 5000 nM; on Histone deacetylase 1, 352 nM; in assay [4], 80 nM. The values for the GI50 with HepG2 [3] and with A549 were 27600 nM and more than 100000 nM, respectively.

As to `O=C(CCNC(=O)c1cc(-c2ccc(F)cc2)[nH]n1)NO`, the IC50 (on Histone deacetylase 2; in assay [2]; at Histone deacetylase; at Histone deacetylase 8; at Histone deacetylase 1; in [4]) was more than 5000 nM in each case. Besides, the GI50 with HepG2 [3] is 76000 nM; in the assay on A549, 46900 nM.

(Values after ChEMBL document CHEMBL4219109, “Design, synthesis and biological evaluation of novel hydroxamic acid based histone deacetylase 6 selective inhibitors bearing phenylpyrazol scaffold as surface recognition motif” (Bioorg Med Chem, 2018).)
